# Assays:
# [1] = Pharmacokinetics in plasma and urine; assay type: in vivo, human
# Procedure, shortened: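 Plasma was sampled pre-dose on days −2, −1, 1, 2, 3 and 5–9, up to 48 h after the day 1 single dose and up to 72 h after the day 9 dose. Urine was collected on days 1 and 9. Analysis was by HPLC–MS/MS (LLOQ 1.11 nmol/L plasma, 4.44 nmol/L urine). AUC used linear-up/log-down trapezoids. Steady state was assessed from day 5–9 troughs with a log-scale repeated-measures model. n = 36.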
# [2] = system: patients with type 2 diabetes mellitus; assay: Urinary glucose excretion; assay type: in vivo, human; settings: day 1
# Procedure, shortened: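 All urine was collected over 24 h on days −2, −1, 1, 8 and 9, extended to 48 h after day 1 and 72 h after day 9. Ae0–24 was measured after a single dose with OGTT (75 g glucose, day 1) and after multiple daily doses, fasting (day 8) or with OGTT (day 9). Results are mean (SD) for the treated set.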
# SGLT2 = settings: in vitro, cited from earlier work
structure (smiles),measurement,setting,value
OC[C@H]1O[C@@H](c2ccc(Cl)c(Cc3ccc(O[C@H]4CCOC4)cc3)c2)[C@H](O)[C@@H](O)[C@@H]1O [Empagliflozin],Accumulation at steady state,[1]; 2.5–100 mg qd,up to 23%
same,half-life,"[1]; human, plasma, oral, Mean t 1/2 at steady state, day 9, range over 2.5–100 mg qd",10.3 to 18.8 h
same,Tmax,"[1]; human, plasma, po",1.5 to 3 h
same,Steady state reached by,"[1]; repeated once-daily dosing, trough concentrations days 5–8",≤ 5 days
same,Amount of glucose excreted in the urine over 24 h (Ae0–24),"[2]; 2.5 mg single dose, OGTT conditions",46.3 g
same,Increase in UGE with fourfold dose increase from 2.5 to 10 mg,[2]; single dose,more than a twofold increase
same,Increase in UGE with fourfold dose increase from 25 to 100 mg,[2]; single dose,~1.2 fold
same,"pIC50 (SE), inhibition of SGLT2",SGLT2,8.5
same,IC50,"SGLT2; read-out: IC50, inhibition of SGLT2",3.1 nM

# — publication PMC3889329 (Diabetes Therapy, 2013)
